One data set in a line: LogD determination. The format is physicochemical. As to conditions: octanol/phosphate buffer, pH 7.4. Summed up:
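Formulated [11C]-labeled test compound was partitioned between octanol and phosphate buffer (pH 7.4), vortexed 2 min and centrifuged 2 min. Both layers were sampled. The octanol layer was serially transferred to fresh octanol/buffer and the procedure repeated, giving six sample sets. Radioactivity was measured in a well counter. logD = log(decay-corrected octanol activity × 10 / decay-corrected buffer activity).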

A short description of data set [1]: Plasma protein binding assay. The data set is classed as in vitro ADME. The conditions noted are these: baboon. Summed up: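 Formulated [11C]-labeled test compound was incubated 10 min at room temperature in baboon plasma pooled from at least 4 animals. Total activity was sampled, then plasma was ultrafiltered through a Centrifree device (10 min centrifugation) and the filtrate counted. %unbound = Aunbound × 100 / total activity.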

Data set [2] in a line: Brain homogenate analysis for parent compound after i.p. injection. The data set is classed as in vivo, Sprague Dawley rats. The conditions noted are these: rat, ~65 min post injection. The method, boiled down:
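Male Sprague Dawley rats (7–8 weeks) under isoflurane/oxygen got the [11C]-labeled test compound i.p. via a butterfly catheter with a saline rinse (3.0 ± 0.4 mCi), followed by 60 min dynamic PET. Animals were decapitated and brains homogenized in water. The homogenate was precipitated with cold acetonitrile, vortexed and centrifuged (2000 rcf, 2 min). The supernatant was spiked with standard, γ-counted and run on HPLC; the co-eluting fraction was counted as a decay-corrected ratio to initial homogenate radioactivity.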

For data set [3] the following is noted: [acetyl-11C]-SA from published data; ref Hooker et al., 2008; cited from earlier work.
For data set [4] the following is noted: in vivo, 10 mg/kg; cited from earlier work.
Assay in data set [5]: not given
The source holds these as a separate data set.

For data set [6] the following is noted: [acetyl-11C]-SA from published data; ref Hooker et al., 2008; cited from earlier work. This is another data set of the same source.
For data set [7] the following is noted: baboon, i.v., acetyl-labeled SA, previous study; ref Hooker, 2008; cited from earlier work.
Data set [8] has as its system permeability glycoprotein (P-gp). The conditions noted are these: ref Teksin et al., 2009; cited from earlier work.
The mark [9] stands for this setting: female, baboon (Papio anubis), in vivo, iv.

What is called logD is lipophilicity at a set pH, counting ionised and neutral species. A word on the fraction unbound: it is the share of the substance not bound to proteins or other matrix. A low value points to little free substance. Compound `CCOCO[C@H]1C[C@@H](C(=O)OC)[C@]2(C)CC[C@H]3C(=O)O[C@H](c4ccoc4)C[C@]3(C)[C@H]2C1=O` [EOM-SB] came in with a logD in “LogD determination” of 2.46 ± 0.01. The compound also showed a fraction unbound at 10 min in data set [1] of 0.234. Further, in data set [2], the “proportion of parent compound remaining in brain homogenate” value came to 14% and the “proportion of parent remaining in brain homogenate, fold higher than [11C]-SA” value is given as about 3 fold. The “plasma radioactivity that was parent compound” value under setting [9] is listed as about 50%.
As to `COC(=O)[C@@H]1C[C@H](OC(C)=O)C(=O)[C@H]2[C@@]1(C)CC[C@H]1C(=O)O[C@H](c3ccoc3)C[C@]21C` [SA, Salvinorin A], the “Plasma Protein Binding (% unbound)” value in [3] is recorded as 16.1 % (n = 2). Also, the “antinociception after 30 minutes” value in data set [4] was “no detectable antinociception”. Also, the “maximum average concentration in the brain” value in data set [5] (baboon, bolus intravenous administration, whole brain ROI) came out at 0.015 % ID/cm^3. For the same compound, the “brain radioactivity at 60 min after injection (cleared to)” value in [5] (baboon, i.v., labeled at the methyl ester) came to 0.001%. Besides, the “LogD (pH 7.4)” value in data set [6] was 2.34 ± 0.09 (n = 4). Besides, the “residual radioactivity in brain at 60 min after injection” value in data set [7] is 0.004 % ID/cm^3. Also, the “time to be metabolized to ~50% in plasma” value (baboon plasma after i.v. injection) is recorded as “under 5 min”. Also, the “efflux by permeability glycoprotein (P-gp)” value in [8] is on record as “efflux”.
`COC(=O)[C@@H]1C[C@H](O)C(=O)[C@H]2[C@@]1(C)CC[C@H]1C(=O)O[C@H](c3ccoc3)C[C@]21C` [SB, Salvinorin B] showed a logD in “LogD determination” of 1.5. Besides, the fraction unbound at 10 min in [1] was found to be 0.473. In [5] (setting [9]), the “lower average maximum brain concentration relative to [11C]-SA” value was “approximately 20%”, the “time of peak brain concentration” value is listed as 70 s and the “time to clear to half of maximum brain concentration” value came out at 6.0 min.

The values are drawn from paper PMC2745083 (Neuropharmacology, 2009).
